Source: PubChem (Broad Institute)
Most compounds without a hit are left out; they make up all but 2.7% or so of the library.
DENV2 CPE rescue: protects cells from dengue virus 2 cytopathic effect. DENV2-infected cells, cytopathic effect rescue, plate reader. CPE inhibition, % at 9.99 µM. 350,000 tested, 1.7% active. AID 651640; in the data active = CPE inhibition above about 20%, passing the limit was not always enough; inconclusive = no clear call, values can overlap the other calls; tested in BHK-21 cells;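 also: 0% = median of neutral control wells and 100% = median of positive control wells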
AF4-AF9 inh: inhibitors of human MLL-AF4/AF9 interaction | inhibition, % at 10 µM | AlphaScreen, biotin-AF4 peptide binding to FLAG-AF9 | 350,000 tested, 0.47% active | P42568;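 active = every replicate reaching a set inhibition limit, whatever the replicate mean, cut at about 25% in these data; inconclusive = mean inhibition reaches that limit but some replicates miss it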;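 also: 0% = plate neutral control median and 100% = total signal loss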
Target sequence (P42568 whole entry, looked up): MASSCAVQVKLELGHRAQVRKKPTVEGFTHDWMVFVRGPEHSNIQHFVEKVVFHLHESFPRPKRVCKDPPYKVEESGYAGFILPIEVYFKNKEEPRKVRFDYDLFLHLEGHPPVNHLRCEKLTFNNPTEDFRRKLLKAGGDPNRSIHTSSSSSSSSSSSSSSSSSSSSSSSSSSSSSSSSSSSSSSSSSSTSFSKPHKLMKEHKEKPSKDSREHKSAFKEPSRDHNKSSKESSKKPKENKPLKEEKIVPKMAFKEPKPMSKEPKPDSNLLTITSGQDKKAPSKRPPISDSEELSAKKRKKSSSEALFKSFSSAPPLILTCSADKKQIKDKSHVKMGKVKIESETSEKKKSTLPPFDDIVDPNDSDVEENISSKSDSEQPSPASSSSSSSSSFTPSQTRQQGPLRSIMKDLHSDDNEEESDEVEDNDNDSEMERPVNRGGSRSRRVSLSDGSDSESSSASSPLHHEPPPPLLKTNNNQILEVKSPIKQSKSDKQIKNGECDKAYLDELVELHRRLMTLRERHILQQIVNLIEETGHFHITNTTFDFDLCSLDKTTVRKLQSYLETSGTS
SIRT5 inh: sirtuin-5 (human) deacylase inhibition. Q9NXA8. Purified SirT5, succinyl-peptide AMC, trypsin-coupled fluorescence. inhibition, % at 15 µM. 330,000 tested, 1.1% active; in the data active = inhibition above about 15%; inconclusive = no clear call, values can overlap the other calls
S100A4 MyoIIA: blocks human S100A4 binding to myosin IIA peptide; P26447; S100A4/TAMRA-MyoIIA peptide fluorescence polarization; inhibition, % at 10.7 µM; 360,000 tested, 0.14% active; AID 652163;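 active = mean inhibition of at least 70% across replicates, with every replicate also reaching that level; inconclusive = mean inhibition reaches 70% but some replicates fall short; inactive = mean inhibition below 70%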
Target sequence (P26447 whole entry, looked up): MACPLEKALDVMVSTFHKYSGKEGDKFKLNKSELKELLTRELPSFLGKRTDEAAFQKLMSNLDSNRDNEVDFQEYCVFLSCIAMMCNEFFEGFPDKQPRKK
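Material: S100A4 monomer protein / Buffer or medium: 50 mM HEPES pH 7.2, 10 mM CaCl2, 100 mM KCl / Times: 5 min incubation before reading / Benchmarks: neutral control DMSO, positive control TFP / Reagent: labelled myosin peptide probe, 5 nM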
CaV13 FRET inh: Primary screen for inhibitors of IQ motif and Ca2+-dependent inactivation inhibitor domain binding in CACNA1D, Förster resonance energy transfer in living cells, …; AID 743397; 340,000 tested, 0.098% active; HEK cells, CFP/YFP FRET ICDI-IQ, plate reader, 10 min; percent FRET-ratio fall versus neutral wells; inhibition, % at 12.3 µM;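 active = mean replicate inhibition of at least 30% and at least 1% of replicates passing that level; inconclusive = only one of the two criteria is met; inactive = neither criterion is met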;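 also: 0% = median of the neutral control wells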
The depositor's hits bear a star; ? = inconclusive; . = no result shown; ! = not confirmed by another sample.

SMILES | DENV2 CPE rescue | AF4-AF9 inh | SIRT5 inh | S100A4 MyoIIA | CaV13 FRET inh
C[C@@H]1CN([C@@H](C)CO)C(=O)Cc2cc(N(C)C)ccc2O[C@H]1CN(C)C(=O)Nc1ccc2c(c1)OCO2 | 30* | 0 | 5 | -11 | .
C[C@@H]1CN([C@H](C)CO)S(=O)(=O)c2ccc(C#Cc3ccc(F)cc3)cc2O[C@@H]1CN(C)S(=O)(=O)c1ccc(F)cc1 | 0 | -2 | 30* | -7 | .
COc1ccc(C)cc1NS(=O)(=O)c1ccc2c(c1)N(C)CCO2 | 3 | 7 | -1 | 84* | -4
OC[C@@H]1[C@@H](c2ccc(-c3ccc(F)cc3)cc2)[C@@H]2CN(Cc3ccccn3)CCCCN12 | 63* | 2 | -8 | -13 | .
COCC(=O)Nc1ccc2c(c1)C(=O)N(C)C[C@H](OC)[C@@H](C)CN(C(=O)COC)[C@@H](C)CO2 | -6 | -2 | -2 | 0 | .
O=C1NC(Cc2ccc(O)cc2)c2nc3ccccc3c(=O)n2-c2cc(Cl)ccc21 (configuration not stated) | -5 | 4 | . | 31 | -9
C[C@@H]1CN([C@H](C)CO)C(=O)c2cccc(NS(=O)(=O)c3cccs3)c2O[C@H]1CN(C)C(=O)Nc1cccc2ccccc12 | 0 | 2 | 0 | -7 | .
CC(C)(C)c1ccc(Nc2n[nH]c3ccccc23)cc1 | 66* | 12 | -3 | -2 | -7
COc1ccc2c3c(n(C)c2c1)[C@@H](CO)N(C(=O)C1CCCC1)CC31CN(C(=O)Nc2cccc(F)c2)C1 | 77* | 3 | 2 | -4 | .
C[C@H]1CN([C@@H](C)CO)C(=O)Cc2cc(NC(=O)CCC(F)(F)F)ccc2O[C@H]1CN(C)C | -2 | -1 | -2 | -5 | .
COc1ccc(N=Nc2cc(C)c(O)c(CN3CCCCC3)c2)cc1 | 11 | 54* | 1 | -1 | -15
CO[C@H]1CN(C)C(=O)c2cc(NC(=O)c3ccc4c(c3)OCO4)ccc2OC[C@@H](C)N(CCC(F)(F)F)C[C@@H]1C | -9 | 0 | . | 10 | .
C[C@@H]1CCCCO[C@@H](CN(C)Cc2ccc(C(=O)O)cc2)[C@@H](C)CN([C@@H](C)CO)C(=O)c2cc(NC(=O)C3CCCCC3)ccc2O1 | 38* | -4 | 0 | -32 | .
N#C/C(=C\c1ccc(OC(F)F)cc1)C(=O)N1CCCCC1 | 3 | 8 | -4 | 4 | -14
CC(C)NC(=O)N(C)C[C@H]1Oc2cc(Br)ccc2S(=O)(=O)N([C@@H](C)CO)C[C@H]1C | -3 | -3 | -2 | 28 | .
COc1cccc(C#Cc2cnc3c(c2)C(=O)N([C@@H](C)CO)C[C@@H](C)[C@@H](CN(C)C(C)=O)O3)c1 | -1 | -2 | -1 | -5 | .
Cc1ccc(S(=O)(=O)C2(C(=O)N3CCCCCC3)CC2)cc1 | . | . | . | . | -9
COC(=O)c1ccc2nc(-c3ccc(C#N)cc3)c(Cc3cccc(F)c3)n2c1 | 41* | 1 | . | 1 | -7
C[C@@H]1CCCCO[C@@H](CN(C)CC2CCCCC2)[C@@H](C)CN([C@@H](C)CO)C(=O)c2cc(NS(=O)(=O)c3ccc(F)cc3)ccc2O1 | 4 | 4 | 19* | 1 | .
CC1CCCN(CCOCCSc2ccccc2)C1 (configuration not stated) | 2 | -1 | 21* | -6 | -14
COc1cccc(S(=O)(=O)N[C@@H]2C=C[C@H](CC(=O)NCc3ccc(Cl)cc3)O[C@@H]2CO)c1 | -9 | -4 | -2 | -14 | .
c1cc(-c2ccc(N3CCOCC3)cc2)n2cnnc2c1 | 24* | -2 | -9 | -6 | -3
Cc1noc(C)c1S(=O)(=O)Nc1ccc2c(c1)C(=O)N([C@H](C)CO)C[C@H](C)[C@H](CN(C)Cc1ccc(Cl)c(Cl)c1)OCCCC[C@@H](C)O2 | 0 | 2 | 9 | -4 | .
C[C@@H]1CN([C@@H](C)CO)S(=O)(=O)c2ccc(/C=C/c3ccccc3)cc2O[C@@H]1CN(C)Cc1ccccc1 | -6 | 9 | 19* | -53 | .
CCCNC(=O)C[C@@H]1C[C@H]2c3cc(NS(=O)(=O)c4ccccc4)ccc3O[C@H]2[C@@H](CO)O1 | 3 | . | . | . | .
SMILES | DENV2 CPE rescue | AF4-AF9 inh | SIRT5 inh | S100A4 MyoIIA | CaV13 FRET inh
Cc1ccc(CN2CCN(C(=O)c3cccc4ccccc34)CC2)cc1 | -2 | 4 | -2 | 0 | -20
CN(C)C(=O)C[C@H]1CC[C@@H]2[C@@H](COc3ccc(NS(=O)(=O)c4cccc(F)c4)cc3C(=O)N2C)O1 | ? | -1 | -9 | -3 | .
CN(C)CC(=O)N1CC2(C1)[C@@H](c1ccccc1)[C@@H](CO)N2S(C)(=O)=O | -12 | -1 | 1 | 91* | .
Cc1noc(C)c1NC(=O)N(C)C[C@H]1OCCCC[C@H](C)Oc2ccc(NC(=O)NC3CCCCC3)cc2C(=O)N([C@H](C)CO)C[C@@H]1C | 18 | -10 | -3 | 1 | .
O=C(Nc1cc(S(=O)(=O)N2CCOCC2)ccc1N1CCOCC1)c1cc2c(s1)CCC2 | -2 | 20 | 17* | -4 | -3
C/C(=N\Nc1ccc(Cl)c(C(=O)O)c1)c1ccc(Br)s1 | 11 | 1 | 3 | -1 | -5
Cc1cccc(-c2ccc3[nH]c4c(c3c2)CCN2C[C@@H]([C@H](C)O)[C@@H](N(C)C(=O)NC3CCCCC3)C[C@@H]42)c1 | -9 | 16 | -2 | -13 | -6
COc1ccc2[nH]c3c(c2c1)CCN1C(=O)N([C@@H](C)C(=O)NC2CCCCC2C)C(=O)[C@]31C (some centres not stated) | 48* | 9 | . | -9 | .
O=C1/C(=C\c2ccc(Cl)cc2)CCC1CNc1ccc(Cl)cc1 (configuration not stated) | 63* | -2 | -2 | 2 | -13
CCCC#Cc1ccc2c(c1)O[C@@H](CN(C)C(=O)Nc1ccccc1F)[C@H](C)CN([C@H](C)CO)S2(=O)=O | -3 | 5 | 20* | 15 | .
C[C@@H]1CCCCO[C@H](CN(C)Cc2ccccc2)[C@H](C)CN([C@H](C)CO)C(=O)c2cc(NC(=O)Cc3ccccc3)ccc2O1 | 9 | 9 | 16* | 8 | .
Cc1ccc(C)c(N2CCN(C(=O)c3cccn4c(=O)c5sccc5nc34)CC2)c1 | -4 | 3 | 19* | -1 | -5
O=C(Nc1ccc2c(c1)OCCO2)c1ccccc1 | . | . | -5 | -3 | .
Cc1ccccc1NC(=O)C[C@H]1CC[C@H]2[C@@H](COc3ccc(NC(=O)C4CCC4)cc3C(=O)N2C)O1 | -2 | -1 | -4 | -14 | .
